# Measured values reported in article PMC9352169 (ACS Omega, 2022).
# Values joined by “and” are separate entries in the source; they are usually repeats but may differ in a detail not shown here. Equal values may be shown once.
# Columns and labels:
# [1] = Substitution kinetics of chlorides by L-methionine; type: physicochemical; settings: Nu = L-Met, 35 °C, pH 7.2; for k2^1st × 10^1: first step; for k1^2nd × 10^4: second step (ring closure)
# Outline: (§1)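 Chloride substitution was followed by UV-vis under pseudo-first-order conditions: complex 50 μM with the nucleophile in ≥20-fold excess, in 5 mM Tris–HCl/50 mM NaCl, pH 7.2. Complex stocks were 5 mM in 5% DMF. Runs spanned 25–55 °C at 10 °C intervals, and the Tu trace was taken at 524 nm. Rate constants came from kobs vs [nucleophile] plots, with activation parameters from temperature dependence.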
# [2] = Substitution kinetics of chlorides by thiourea; type: physicochemical; settings: Nu = Tu, 35 °C; for k2^1st × 10^1: first step; for k2^1st × 10^1 / k2^2nd × 10^2: pH 7.2; for k–1^2nd × 10^5: second step back reaction; for k2^2nd × 10^2: second step
# Outline: as §1
# BSA = BSA (Bos taurus, UniProt P02769); test: BSA fluorescence quenching titration; type: binding, bovine; settings: for Ksv × 10^–5: BSA 1.08 μM; for Ksv × 10^–5 / Decrease in initial BSA fluorescence: λem = 348 nm; for kq × 10^–13: BSA quenching; for KF × 10^–5 / n (number of binding sites): BSA, Scatchard; for Decrease in initial BSA fluorescence: pH 7.2
# Outline: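 Complex stocks were 5 mM in DMSO, diluted in buffer, and samples were incubated about 14 h at 37 °C before reading. Emission was read at 348 nm and checked for inner-filter effects by UV-vis. Data were fitted by Stern–Volmer and Scatchard analysis.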
# [3] = tested on: human breast adenocarcinoma, MCF-7 cell line; test: MTT cytotoxicity assay, MCF-7; type: cell-based; settings: for SI (IC50 of Vero cell line/IC50 of MCF-7 cell line): Vero vs MCF-7; for IC50: read-out: IC50 breast cancer MCF-7, MTT, 24 h incubation, n = 3
# Outline: (§2)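 MTT viability assay. Vero cells were grown in MEM and MCF-7 cells in DMEM, both with 10% FBS and penicillin/streptomycin, at 37 °C and 5% CO2. Cells were exposed 24 h to test complex at 2, 4, 8, 16, 32 and 64 (DMSO stock). Viability was expressed relative to untreated control and IC50 computed. Values are mean ± SD of three independent experiments. SI = IC50 Vero / IC50 MCF-7.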
# zebrafish embryos [4] = test: Zebrafish embryo acute toxicology; type: in vivo, Danio rerio; settings: for drop of survival rate when the concentration increased from 15 to 90 μM / morphological changes in zebrafish embryos / LC50: 96 hpf; for morphological changes in zebrafish embryos: even at 90 M (printed); for LC50: zebrafish embryos
# EtBr + CT-DNA adduct = test: Fluorescence EtBr exchange titration on CT-DNA; type: binding, calf; settings: for n (number of binding sites) / KF × 10^–4 (Scatchard binding constant) / Kapp × 10^–6 (apparent binding constant) / Ksv × 10^–4 (Stern–Volmer quenching constant) / kq × 10^–12 (bimolecular quenching rate constant): EtBr exchange; for n (number of binding sites): Scatchard; for KF × 10^–4 (Scatchard binding constant) / Kapp × 10^–6 (apparent binding constant) / Ksv × 10^–4 (Stern–Volmer quenching constant) / kq × 10^–12 (bimolecular quenching rate constant) / Decrease in initial EtBr+CT-DNA fluorescence: pH 7.2; for Decrease in initial EtBr+CT-DNA fluorescence: λem = 596 nm, λex = 510 nm
# Outline: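 Competitive EtBr displacement used EtBr 20.0 μM and CT-DNA 20.0 μM with test complex added at 0–150 μM, in 5 mM Tris/50 mM NaCl, pH 7.2. Samples were equilibrated about 14 h at 37 °C. Emission was 596 nm (excitation 510 nm), with inner-filter check. Data were analysed as Stern–Volmer Io/I vs [Q] and Scatchard log[(Io–I)/I] vs log[Q].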
# supercoiled pcDNA = test: Photoinduced pcDNA cleavage; type: biochemical; settings: 250 μM complex + 0.1 μM pcDNA
# normal Vero cell line = test: MTT cytotoxicity assay, Vero; type: cell-based; settings: read-out: IC50 normal Vero, 24 h incubation, n = 3
# Outline: as §2
# [5] = tested on: guanosine-5′-monophosphate, 5′-GMP; test: Substitution kinetics of chlorides by guanosine-5′-monophosphate; type: physicochemical; settings: Nu = 5′-GMP, 35 °C; for k2^1st × 10^1: first step; for k2^1st × 10^1 / k2^2nd × 10^2: pH 7.2; for k–1^2nd × 10^5: second step back reaction; for k2^2nd × 10^2: second step
# Outline: as §1
# CT-DNA = CT-DNA UV-vis absorption titration; type: binding, calf; settings: Van't Hoff equation ΔG = −RT lnKb
# Outline: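 UV-vis titration of test complex (14 μM) with CT-DNA (0–90 μM) in 5 mM Tris–HCl/50 mM NaCl, pH 7.2. Complex came from a 5 mM DMSO stock diluted in buffer, and samples were equilibrated about 14 h at 37 °C. The binding constant came from absorbance changes, and ΔG from it.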
# zebrafish embryos [6] = settings: cited from earlier work
# Chain of BSA (P02769 25-607): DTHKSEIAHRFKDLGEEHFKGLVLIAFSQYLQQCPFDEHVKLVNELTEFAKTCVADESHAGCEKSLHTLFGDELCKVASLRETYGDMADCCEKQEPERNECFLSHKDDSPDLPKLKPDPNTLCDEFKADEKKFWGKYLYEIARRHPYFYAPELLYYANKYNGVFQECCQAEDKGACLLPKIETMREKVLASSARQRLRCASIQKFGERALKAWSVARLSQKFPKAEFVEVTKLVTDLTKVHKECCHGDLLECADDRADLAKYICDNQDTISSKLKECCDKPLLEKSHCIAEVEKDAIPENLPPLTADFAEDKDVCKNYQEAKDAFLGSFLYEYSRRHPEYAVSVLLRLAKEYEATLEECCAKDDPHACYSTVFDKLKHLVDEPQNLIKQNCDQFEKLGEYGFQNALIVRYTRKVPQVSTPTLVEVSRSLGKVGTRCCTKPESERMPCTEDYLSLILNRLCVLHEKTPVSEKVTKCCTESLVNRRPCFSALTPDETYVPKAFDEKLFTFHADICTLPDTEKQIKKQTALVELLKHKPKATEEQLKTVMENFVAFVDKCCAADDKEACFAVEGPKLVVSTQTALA
Molecule,k2^1st × 10^1 [1] [M^–1 s^–1],k1^2nd × 10^4 [1],k2^1st × 10^1 [2] [M^–1 s^–1],k–1^2nd × 10^5 [2] [s^–1],k2^2nd × 10^2 [2] [M^–1 s^–1],experimental ΔG of binding with BSA (BSA) [kJ mol^–1],Ksv × 10^–5 (BSA) [M^–1],kq × 10^–13 (BSA) [M^–1 s^–1],KF × 10^–5 (BSA) [M^–1],n (number of binding sites) (BSA),Decrease in initial BSA fluorescence (BSA),SI (IC50 of Vero cell line/IC50 of MCF-7 cell line) [3],IC50 [3] [µM],morphological changes in zebrafish embryos (zebrafish embryos [4]),LC50 (zebrafish embryos [4]) [µM],n (number of binding sites) (EtBr + CT-DNA adduct),KF × 10^–4 (Scatchard binding constant) (EtBr + CT-DNA adduct) [M^–1],Kapp × 10^–6 (apparent binding constant) (EtBr + CT-DNA adduct) [M^–1],Ksv × 10^–4 (Stern–Volmer quenching constant) (EtBr + CT-DNA adduct) [M^–1],kq × 10^–12 (bimolecular quenching rate constant) (EtBr + CT-DNA adduct) [M^–1 s^–1],also measured
"[Cl-].[Cl-].[Pt+2].[Ru+2].c1ccc(-c2nccnc2-c2ccccn2)nc1.c1cnc2c(c1)ccc1cccnc12.c1cnc2c(c1)ccc1cccnc12 [C1, [(1,10-phenanthroline)2Ru(II)(μ-2,3-bis(2-pyridyl)pyrazine)Pt(II)dichloride]^2+]",0.75 ± 0.11,0.37 ± 0.08 ^a s^–1,1.45 ± 0.15,1.04 ± 0.04,2.73 ± 0.10,−31.02,1.84 ± 0.08,1.84 ± 0.16,0.47 ± 0.06,0.84 ± 0.03,up to 20%,2.12,9.1 ± 1.5,did not induce any significant morphological changes,65.2 ± 1,0.99 ± 0.04,1.00 ± 0.05,3.33 ± 0.11,1.59 ± 0.07,0.69 ± 0.19,drop of survival rate when the concentration increased from 15 to 90 μM (zebrafish embryos [4]): 50%; Decrease in initial EtBr+CT-DNA fluorescence (EtBr + CT-DNA adduct): up to 19%; % of NC (pcDNA cleavage) (supercoiled pcDNA): ~24%; IC50 (normal Vero cell line): 19.3 ± 2.1 µM; k2^1st × 10^1 [5]: 0.34 ± 0.09 M^–1 s^–1; k–1^2nd × 10^5 [5]: 0.20 ± 0.02 s^–1; k2^2nd × 10^2 [5]: 0.75 ± 0.04 M^–1 s^–1; ΔG of binding with CT-DNA (CT-DNA): −30 ± 3 kJ mol^–1
"[Cl-].[Cl-].[Pt+2].[Ru+2].c1ccc(-c2nc3ccccc3nc2-c2ccccn2)nc1.c1cnc2c(c1)ccc1cccnc12.c1cnc2c(c1)ccc1cccnc12 [C2, [(1,10-phenanthroline)2Ru(II)(μ-2,3-bis(2-pyridyl)quinoxaline)Pt(II)dichloride]^2+]",1.75 ± 0.18,1.02 ± 0.15 ^a s^–1,4.26 ± 0.21,4.35 ± 0.09,8.65 ± 0.15,−31.55,2.26 ± 0.15,2.26 ± 0.24,1.16 ± 0.10,1.00 ± 0.05,≤ 17%,4.38,4 ± 1.1,did not induce any significant morphological changes,96.3 ± 1.4,0.99 ± 0.05,1.98 ± 0.11,6.25 ± 0.17,2.83 ± 0.13,1.23 ± 0.24,Decrease in initial EtBr+CT-DNA fluorescence (EtBr + CT-DNA adduct): ≤ 23%; % of NC (pcDNA cleavage) (supercoiled pcDNA): ~18%; IC50 (normal Vero cell line): 17.5 ± 1.9 µM; k2^1st × 10^1 [5]: 0.96 ± 0.13 M^–1 s^–1; k–1^2nd × 10^5 [5]: 0.84 ± 0.04 s^–1; k2^2nd × 10^2 [5]: 1.48 ± 0.08 M^–1 s^–1; ΔG of binding with CT-DNA (CT-DNA): −35 ± 2 kJ mol^–1
"[Cl-].[Cl-].[Pt+2].[Ru+2].c1ccc(-c2nc3cc4ccccc4cc3nc2-c2ccccn2)nc1.c1cnc2c(c1)ccc1cccnc12.c1cnc2c(c1)ccc1cccnc12 [C3, [(1,10-phenanthroline)2Ru(II)(μ-2,3-bis(2-pyridyl)benzo[g]quinoxaline)Pt(II)dichloride]^2+]",3.10 ± 0.26,2.08 ± 0.33 ^a s^–1,7.57 ± 0.29,10.99 ± 0.13,14.53 ± 0.22,−31.97,2.65 ± 0.22,2.65 ± 0.33,6.64 ± 0.17,1.01 ± 0.07,≤ 10%,5.55 and 5.23,3.1 ± 0.8,did not induce any significant morphological changes,149,1.00 ± 0.07,3.96 ± 0.17,8.00 ± 0.23,3.92 ± 0.19,1.70 ± 0.31,"% of survival rate (zebrafish embryos [4]; 15 μM, 96 h): 86.7%; embryos abnormal, difficulty growing into juvenile zebrafish (zebrafish embryos [4]; 45 μM or higher concentration): about 25%; % of survival rate (zebrafish embryos [4]; 90 μM, 96 h): 56.7%; drop of survival rate when the concentration increased from 15 to 90 μM (zebrafish embryos [4]): 30%; Decrease in initial EtBr+CT-DNA fluorescence (EtBr + CT-DNA adduct): ≤ 37%; % of NC (pcDNA cleavage) (supercoiled pcDNA): 17%; IC50 (normal Vero cell line): 16.2 ± 1.7 µM; k2^1st × 10^1 [5]: 1.39 ± 0.15 M^–1 s^–1; k–1^2nd × 10^5 [5]: 2.22 ± 0.04 s^–1; k2^2nd × 10^2 [5]: 2.20 ± 0.10 M^–1 s^–1; ΔG of binding with CT-DNA (CT-DNA): −36 ± 3 kJ mol^–1"
"cis-[Pt(NH3)2Cl2] [cisplatin, reference compound]",,,,,,,,,,,,4.02,,did not induce any significant morphological changes,181,,,,,,"% of survival rate (zebrafish embryos [4]; 15 μM, 96 h): over 90%; % of hatching rate (zebrafish embryos [4]; 90 μM, 96 h): about 6.7%; % of survival rate (zebrafish embryos [4]; 90 μM, 96 h): 60%; lethality in zebrafish (zebrafish embryos [6]; 400 μM): lethal outcome; toxicity in developing zebrafish embryos (zebrafish embryos [6]; under 15 μM, delayed hatching up to 120 hpf): nontoxic"
